Measurements taken from ChEMBL document CHEMBL4732238, “Synthesis, biological evaluation, and structure-activity relationships of new tubulin polymerization inhibitors based on 5-amino-1,2,4-triazole scaffold” (Bioorg Med Chem Lett, 2021).

What was measured:
[1] = system: MCF7; test: Antiproliferative activity against human MCF7 cells assessed as cell growth inhibition at 100 uM by MTT assay relative to control; format: functional; settings: read-out: GI
Summary of the method: (§1)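 Five human lines (MCF-7, HeLa, A549, PC-3, Panc-1) exposed to a single 100 μM concentration. Viability read by MTT. Results expressed as […] versus untreated control cells.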

[2] = system: HeLa; test: Antiproliferative activity against human HeLa cells assessed as cell growth inhibition at 100 uM by MTT assay relative to control; format: functional; settings: read-out: GI; summary of the method: as §1
[3] = system: A549; test: Antiproliferative activity against human A549 cells assessed as cell growth inhibition at 100 uM by MTT assay relative to control; format: functional; settings: read-out: GI; summary of the method: as §1
[4] = system: PC-3; test: Antiproliferative activity against human PC-3 cells assessed as cell growth inhibition at 100 uM by MTT assay relative to control; format: functional; settings: read-out: GI; summary of the method: as §1
[5] = system: PANC-1; test: Antiproliferative activity against human PANC-1 cells assessed as cell growth inhibition at 100 uM by MTT assay relative to control; format: functional; settings: read-out: GI; summary of the method: as §1
[6] = system: MCF7; test: Antiproliferative activity against human MCF7 cells assessed as cell growth inhibition by MTT assay; format: functional, cell-based
Summary of the method: (§2)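 MTT antiproliferation readout. […] Mean ± SD from three independent experiments.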

[7] = system: HeLa; test: Antiproliferative activity against human HeLa cells assessed as cell growth inhibition by MTT assay; format: functional, cell-based; summary of the method: as §2
[8] = system: PANC-1; test: Antiproliferative activity against human PANC-1 cells assessed as cell growth inhibition by MTT assay; format: functional, cell-based; summary of the method: as §2
[9] = system: K562; test: Antiproliferative activity against human K562 cells assessed as cell growth inhibition by MTT assay; format: functional, cell-based
[10] = target: Tubulin (Homo sapiens) (UniProt P68371+Q9H4B7+P0DPH7+P68366+Q13509+Q71U36+P04350+Q3ZCM7+P07437+P68363+Q9BQE3+Q6PEY2+Q13885+Q9BVA1+Q9BUF5); test: Inhibition of tubulin (unknown origin) polymerization at 10 uM measured every 1 min over 20 mins by fluorescence assay relative to control; format: protein-complex assay
Summary of the method: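 Tubulin in reaction buffer incubated at 37 °C with test agent at final 10 μM; control 1% DMSO. Polymerization followed at 340 nm, read every minute over 20 min. Run three times.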

[11] = target: Tubulin; test: Inhibition of tubulin (unknown origin) polymerization measured every 1 min over 20 mins by fluorescence assay; format: protein-complex assay, Homo sapiens
Summary of the method: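 Tubulin polymerization at 37 °C in reaction buffer, followed at 340 nm each minute over 20 min; 1% DMSO control. IC50 given as mean of three independent experiments done in quadruplicate.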

- IC50 [6]: 40.6 µM
- IC50 [7]: 52.2 µM
- IC50 [8]: 59.8 µM
- IC50 [9]: 66 µM
- inhibition [10]: 52%
- IC50 [11]: 9.4 µM
Structure (SMILES): COc1ccc(C(=O)Cn2nc(-c3cc(OC)c(OC)c(OC)c3)nc2N)cc1
- inhibition of growth at 100 µM [1]: 73%
- inhibition of growth at 100 µM [2]: 76%
- inhibition of growth at 100 µM [3]: 21%
- inhibition of growth at 100 µM [4]: 31%
- inhibition of growth at 100 µM [5]: 57%
